CHOP UPR activ: apoptotic UPR (CHOP) activation | CHO-CHOP luciferase reporter, luminescence; percent of tunicamycin response over DMSO baseline | activation, % at 10 µM | hit rate 0.34% among 330,000;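 active = at 10 µM dose, activation of 40% or more, normalized to positive control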;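 also: 100% = tunicamycin at 10 µg/mL and 0% = DMSO alone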
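Material: CHO-CHOP cells, stable luciferase reporter of PERK-eIF2a-CHOP signalling; quantity: 500 reporter cells seeded per well; buffer or medium: F12 medium containing 10% fetal bovine serum; compound: one dose, 10 µM in 0.5% DMSO; incubation: 6 h compound treatment, 37 °C; measured by: Steady-Glo luciferase luminescence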
MC4R ag barr: human MC4R agonism via beta-arrestin. P32245. U2OS MC4R beta-arrestin complementation, luminescence; percent of melanotan II response, DMSO zero. activation, % at 8.9 µM. hit rate 0.98% among 360,000. AID 540308;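 active = activation above a per-plate cutoff, the mean activation of sample wells on that plate plus 3 SD, cut at about 8% in these data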
Target sequence (P32245 whole entry, looked up): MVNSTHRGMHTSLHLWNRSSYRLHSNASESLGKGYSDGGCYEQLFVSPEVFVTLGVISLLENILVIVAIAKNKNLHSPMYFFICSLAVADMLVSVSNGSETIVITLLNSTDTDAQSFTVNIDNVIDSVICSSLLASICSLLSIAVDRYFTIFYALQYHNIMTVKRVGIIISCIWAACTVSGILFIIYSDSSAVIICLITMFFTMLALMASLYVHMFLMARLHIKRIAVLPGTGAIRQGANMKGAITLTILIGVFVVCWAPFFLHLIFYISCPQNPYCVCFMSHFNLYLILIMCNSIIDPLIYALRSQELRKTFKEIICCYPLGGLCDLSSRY
XBP1 UPR activ: activators of adaptive arm of unfolded protein response (XBP1). CHO-XBP1 luciferase reporter, IRE1-XBP1 UPR activation, luminescence; percent of tunicamycin response, DMSO as zero. activation, % at 20 µM. hit rate 0.33% among 330,000. AID 463104;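 active = versus positive control, 20 µM dose yields 30% or more activation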;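 also: 100% = tunicamycin at 10 µg/mL and 0% = DMSO only wells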
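Material: CHO cell line with stable XBP1 luciferase reporter; buffer or medium: F12 medium containing 10% fetal bovine serum; compound: single point, 20 µM final compound, 1% DMSO; incubation: 6 h treatment, 37 °C; measured by: glow luminescence from Steady-Glo reagent; evaluation: activation, % of tunicamycin; control set: tunicamycin high, DMSO low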
MC4R antag cAMP: blocks human MC4R cAMP signaling | inhibition, % at 6.5 µM | AID 540295 | MC4R-expressing cells, MTII-stimulated cAMP, LANCE TR-FRET | hit rate 0.48% among 360,000;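 active = inhibition above its plate's cutoff, the mean of tested wells on that plate plus 3 SD, cut at about 29% in these data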;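 also: 0% = Melanotan II alone and 100% = Melanotan II plus saturating MCL0020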
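material = U2OS cells stably expressing human melanocortin 4 receptor (MC4R) | also added = Melanotan II challenge | dosing = single nominal compound dose of 6.5 µM | detection = TR-FRET with Eu-cAMP and labeled anti-cAMP, 671 nm | replication = singlicate | timing = compound 30 min, challenge 1 h, detection 1 h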
A1 inh: inhibitors of the anti-apoptotic protein A1, read as caspase activation; MEF A1-2A-BIM cells, Caspase-Glo 3/7 luminescence, 3 h; percent of clofoctol response, vehicle zero; caspase activation, % (concentration not given with the values); hit rate 0.066% among 330,000; AID 2462;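 active = over half of replicate activation scores above 10%, or exactly half above 10 with the replicate mean above 10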
MC4R barr ag: human MC4R beta-arrestin agonism confirmation | activation, % at 8.9 µM | U2OS MC4R beta-arrestin recruitment, luminescence; scaled DMSO 0%, Melanotan II 100% | shares compounds with MC4R ag barr | hit rate 31% among 2,400;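 active = mean activation across replicates above the hit cutoff set in the earlier primary screen, cut at about 8% in these data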
MOR-DOR barr ag: activates mu-delta opioid heterodimer, MC4R agonist counter-screen. shares compounds with MC4R ag barr. U2OS PathHunter beta-arrestin, beta-gal luminescence; percent of deltorphin B response, DMSO zero. activation, % at 9.2 µM. hit rate 5.8% among 2,400. AID 602194;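 active = mean activation across replicates exceeds the hit threshold derived in the earlier primary screen, cut at about 18% in these data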;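 also: 100% = deltorphin B at 0.9 µM final and 0% = DMSO alone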
* hit, by the source's call; x = no result given. Shown are actives, neighbours in structure and some others; about 2% of the full set was active somewhere.

SMILES	CHOP UPR activ	MC4R ag barr	XBP1 UPR activ	MC4R antag cAMP	A1 inh	MC4R barr ag	MOR-DOR barr ag
O=C(N/N=C/c1ccc(Br)cc1)c1ccc(NC(=O)c2ccccc2)cc1	x	-1.4	x	10.1	x	x	x
CSc1ccc(/C=C(/Sc2nnc(-c3ccccc3)o2)C(=O)O)cc1	-0.4	22.0*	-5.0	15.0	-0.4	1.4	3.5
COC(=O)c1sc(N2C(=O)C(O)=C(C(=O)c3ccc(C)o3)C2c2ccc([N+](=O)[O-])cc2)nc1C (centres undefined)	1.1	-4.3	-3.9	-3.0	-0.7	x	x
CC(C)NC(=O)C1(C)CCN1Cc1ccc(Cl)cc1 (centres undefined)	x	-1.0	x	3.2	x	x	x
COC(CNC(=O)CCc1c(C)nc2c(-c3ccc(F)cc3)c(C)nn2c1C)OC	0.8	1.6	-1.5	11.7	0.0	x	x
C=CCn1c(SCC(=O)Nc2ccccc2C)nc2sc(C)c(C)c2c1=O	-1.5	24.0*	-0.8	-2.9	-0.2	-0.4	5.7
O=C(N/N=C/c1ccc(O)cc1)c1ccc(COc2cc(Cl)ccc2Cl)o1	0.0	25.9*	14.5	4.8	-0.2	39.9*	9.2
Cc1ccc(NC(=O)c2nc(S(=O)(=O)Cc3ccccc3)ncc2Cl)cc1	0.9	-4.2	-10.7	11.2	1.4	x	x
Cn1c(COc2ccccc2O)[n+](C)c2ccccc21	-0.2	0.4	0.2	-2.4	1.1	x	x
COc1ccc(C(C)=O)cc1CN1C(=O)C(C)ON=C1c1ccccn1 (centres undefined)	x	2.9	x	23.5	x	x	x
CCC(=O)N1CCN(c2ccc(NC(=O)c3ccc4ccccc4c3)cc2)CC1	1.6	16.7*	1.7	3.1	-0.1	6.3	10.1
Clc1ccc(-c2nc3c4ccccc4ccn3c2Cc2ccccc2)cc1	x	1.6	x	11.5	x	x	x
Fc1ccc(-n2nnnc2-c2cnc(-c3cccs3)nc2C(F)(F)F)cc1	0.1	11.3*	-6.2	20.7	0.7	-1.2	7.3
CC(C)(C)c1cc(NC(=O)C2(C)CCN2C(=O)C2(c3ccccc3)CC2)no1 (centres undefined)	x	0.8	x	-6.3	x	x	x
Cc1nc2c(ccc3nc(NC(=O)c4ccc5c(c4)OCCO5)sc32)s1	3.2	11.1*	3.4	6.2	-4.3	-2.8	4.9
Cc1ccc(-c2cnc(C(O)c3cccc(Cl)c3)[nH]2)cc1 (centres undefined)	x	-0.1	x	3.7	x	x	x
CCCCN(C)C(=O)c1ccc(Nc2nc(C(N)Cc3ccc(C(F)(F)F)cc3)cs2)nc1 (centres undefined)	x	30.2*	x	4.6	x	23.4*	34.7*
COc1ccccc1C(=O)Nc1nc2ccc(S(C)(=O)=O)cc2s1	3.2	14.4*	0.6	3.9	-1.3	-0.9	3.6
Cc1ccc([C@H]2C[C@H](O)[C@@H](n3cc(C4CC4)nn3)CN2C(=O)c2cccs2)cc1	x	1.6	x	2.9	x	x	x
Cc1cc(NS(=O)(=O)c2ccc(NC(=O)/C=C/c3ccc(Br)cc3)cc2)no1	1.2	-3.2	-2.7	8.3	-0.2	x	x
COc1cccc(CN(Cc2ccccc2F)S(=O)(=O)c2ccc(S(=O)(=O)NCc3ccccc3)cc2)c1	-0.3	21.6*	-0.1	-0.9	0.4	8.0	9.5
COCC1CCN(Cc2c(C(=O)N3CCOCC3)nc3c(C)cccn23)C1 (centres undefined)	x	-1.1	x	6.1	x	x	x
Cc1cccc(C)c1NC(=O)CNC(=O)c1cn(-c2ccccc2)nc1-c1ccccc1	3.9	-3.8	-7.2	7.9	-0.3	x	x
COc1ccc(-c2cc(C(F)(F)F)nc(SCC(=O)NCc3cccs3)n2)cc1	-1.5	15.9*	0.4	2.9	1.2	-1.9	2.2
Cc1cc(C(=O)N2CCC2(C)C(=O)NS(=O)(=O)c2cccc(OC(F)F)c2)nn1C (centres undefined)	x	2.3	x	14.2	x	x	x
SMILES	CHOP UPR activ	MC4R ag barr	XBP1 UPR activ	MC4R antag cAMP	A1 inh	MC4R barr ag	MOR-DOR barr ag
Cc1ccccc1OCc1nc2ccccc2c(=O)n1/N=C/c1c[nH]c2ccccc12	1.3	28.5*	-0.7	-2.6	-0.1	8.2	6.0
O=c1c2ccccc2cnn1Cc1ccc(Cl)c(Cl)c1	2.9	2.1	-2.0	14.3	-0.7	x	x
Cc1ccc(NS(=O)(=O)c2ccc(-n3cccn3)cc2)cc1Cl	x	12.6*	x	13.0	x	-0.1	7.5
CC1=NN(c2nc(N)nc(/C(C#N)=C/c3ccc([N+](=O)[O-])o3)n2)C(C)(C)C1	x	36.6*	x	-41.5	x	162.6*	172.0*
O=C1C(C2=NC(C(=O)O)C3C(=O)N(c4ccccc4)C(=O)C23)=C(O)c2ccccc21 (centres undefined)	-1.4	-1.3	0.4	-0.1	0.5	x	x
Cc1ccc2sc(N(CCCN(C)C)C(=O)c3nc4ccccc4s3)nc2c1C	3.2	40.4*	16.6	2.6	1.8	26.4*	31.0*
CCCOc1ccc(N2C(=O)CC(NNC(=O)c3ccc(COc4ccccc4)o3)C2=O)cc1 (centres undefined)	0.3	13.0*	-1.8	20.6	0.7	4.8	7.1
S=c1[nH]nc(C2CC2c2ccc(Cl)cc2)n1-c1ccc(Cl)cc1 (centres undefined)	0.2	10.5*	-0.7	0.6	0.1	3.5	7.1
CC(=O)c1c(C)[nH]c(C(=O)OCC(=O)Nc2ccc([N+](=O)[O-])cc2Cl)c1C	0.5	27.7*	0.0	7.6	-0.8	1.8	16.1
CCc1ccc2c(c1)cc(CN(C(=S)Nc1ccccc1C)C1CC1)c1nnnn12	-1.5	12.5*	-0.1	7.5	1.0	3.9	1.5
Cc1ccsc1-c1nc(-c2ccccc2)c(-c2ccccc2)[nH]1	1.9	10.3*	1.0	-0.3	0.2	10.6*	5.2
CC1CCCC(NCC(O)COC(c2ccc(F)cc2)c2ccc(F)cc2)C1C (centres undefined)	1.3	18.0*	16.2	9.0	0.1	16.2*	23.8*
NC(Cc1ccc(F)cc1)c1csc(Nc2ccc(C(=O)c3ccccc3)cc2)n1 (centres undefined)	x	13.2*	x	6.4	x	19.3*	24.3*
COc1ccc(C#Cc2ccc3c(c2)O[C@@H](CN(C)C(=O)Nc2cccc(OC)c2)[C@H](C)CN([C@@H](C)CO)S3(=O)=O)cc1	x	-0.7	x	3.2	x	x	x
CCN1CCCC1CNC(=O)c1ccc2c(c1)NC(=O)/C(=C\c1ccc(C)cc1)S2 (centres undefined)	7.7	15.3*	-3.0	6.6	3.0	13.1*	2.5
Cc1ccc(S(=O)(=O)N2C[C@H]3C(=O)C[C@@H](c4ccc(Cl)cc4)N(S(=O)(=O)c4ccccc4C)[C@H]3C[C@H]2c2ccccc2)cc1	x	-0.6	x	0.4	x	x	x
COc1ccc(C(=O)NC(=S)Nc2ccc(S(=O)(=O)Nc3cc(OC)ncn3)cc2)cc1	-1.2	-1.1	-5.4	15.0	-0.3	x	x

Compound activity: PubChem, several laboratories
